Only a selection was taken, and hits are over-represented in it overall.
NALP1 inh: blocks the NALP1 inflammasome reconstituted in yeast. inhibition, % at 10 µM. 280,000 compounds, 0.61% hits. S. cerevisiae NALP1/ASC/caspase-1 growth, X-gal OD620, 72 h. AID 2071; in the data active = inhibition mostly above about 24%, no sharp cut-off; inactive = mostly below about 32%
PolyA inh: inhibitors of polyadenylation in S. cerevisiae; S. cerevisiae SKY197-pL101 polyadenylation reporter, beta-gal luminescence; efflux-impaired pdr1/pdr3 knockout yeast; score 100 = 6 SD above DMSO; activity score, % at 12 µM; 300,000 compounds, 0.02% hits;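 active = lowest replicate activity score at least 50, where 100 means six control SD above control mean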;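 also: yeast exposed to compound for 9 h at 30 °C; higher score means more reporter readthrough which indicates perturbed polyadenylation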
Calb FLC: affects C. albicans growth with fluconazole; C. albicans CaCi-2 + fluconazole, Alamar Blue growth, 48 h; growth inhibition, % (concentration not given with the values); 300,000 compounds, 0.57% hits; AID 1979;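 active = growth inhibition above about 58% in most replicates, limit read from the data, passing the limit was not always enough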;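 also: all wells also contain fluconazole at 8 µg/ml as a sub-toxic cotreatment; 0% = median of DMSO wells and 100% = median of geldanamycin control wells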
Lmaj promast: Leishmania major promastigote growth inhibition | Leishmania major promastigotes, resazurin fluorescence viability | 200,000 compounds, 9% hits | inhibition, % at 10 µM; in the data active = inhibition above about 50%;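 also: promastigotes grown with compound for 44 hours at 28 °C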
T cruzi inh: T. cruzi replication inhibition | inhibition, % (test concentration not listed) | AID 1885 | T. cruzi beta-gal in NIH3T3, luminescence, 90 h | 300,000 compounds, 1.4% hits;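 active = mean inhibition across valid replicates above about 55%, limit read from the data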;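 also: signal also drops with host cell toxicity which is not excluded here; 0% = plate median of DMSO wells and 100% = zero luminescence signal; higher percent means less beta-gal luminescence so fewer parasites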
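Test system: β-gal T. cruzi (Tulahuen C4) inside NIH/3T3 cells / Quantity: 5,000 cells/well / Measured by: luminescence from GalScreen with 0.05% NP40, read after 60 min / Medium: DMEM plus 2% FBS / Measure: parasite load inhibition, % / Reagent: Tulahuen C4 trypomastigotes, 5000/well / Schedule: co-culture of at least 90 h after 3 h attachment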
NALP3 yeast inh: blocks the NALP3 inflammasome reconstituted in yeast | Yeast reconstituted NLRP3/ASC/caspase-1, beta-gal luminescence, 24 h | inhibition, % at 10 µM | 330,000 compounds, 0.39% hits | AID 2825;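 active = inhibition of 50% or more; inactive = inhibition below 50%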;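 also: plate controls were induced DMSO wells for no effect and uninduced yeast grown without galactose for full effect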
Numbers without * were called inactive.

CCCCCC(=O)N/N=C/c1ccco1 was read as NALP1 inh 0.9, PolyA inh 11.8, Calb FLC -13.3, Lmaj promast 77.8*, T cruzi inh -27.5 and NALP3 yeast inh 5.4.
Screening CC1CN(CCOCCOc2ccccc2-c2ccccc2)CC(C)O1 (configuration not stated) returned NALP1 inh 11.4, PolyA inh 4.5, Calb FLC -4.4, T cruzi inh -9.2 and NALP3 yeast inh 12.6.
CN(C)c1ccc(C2CC(c3ccccc3)=Nc3nc(-c4ccccc4)cn32)cc1 (configuration not stated) was read as NALP1 inh 18.8 and Lmaj promast 90.9*.
`Cc1cccc(C(=O)Nc2ccc(C(=O)N/N=C/c3ccc(C)o3)cc2)c1` gave NALP1 inh -20.3, PolyA inh -4.8, Calb FLC -6.1, T cruzi inh -3.0 and NALP3 yeast inh 17.1.
C=CCn1c(O)c(N=Nc2ccccc2)c2ccccc21 was read as NALP1 inh 4.8, PolyA inh -29.3, Calb FLC -4.3, T cruzi inh -9.3 and NALP3 yeast inh 17.3.
CCOC(=O)c1ccccc1NC(=O)c1c(O)c2ccccc2n(CC)c1=O was read as NALP1 inh 21.3, Calb FLC -25.5, Lmaj promast -4.3 and NALP3 yeast inh 16.1.
For O=[N+]([O-])c1ccc(S(=O)(=O)Nc2nc3ccccc3nc2Nc2ccccc2)cc1 the results were NALP1 inh -6.4, PolyA inh -6.8, Calb FLC 105.5*, Lmaj promast 12.4, T cruzi inh 46.4 and NALP3 yeast inh 14.1.
Screening Cc1ccc(NC(=O)c2ccccc2)s1 returned NALP1 inh -6.4, PolyA inh 17.7, Calb FLC -2.0, Lmaj promast 69.3*, T cruzi inh -2.8 and NALP3 yeast inh 3.4.
COc1cc(CNC2CCCCCC2)cc(OC)c1O was read as NALP1 inh -20.7, PolyA inh 9.7, Calb FLC 2.3, Lmaj promast -1.6, T cruzi inh -16.8 and NALP3 yeast inh 3.5.
COc1ccc(N2C(=O)C(=O)/C(=C(/O)c3ccc(C)cc3)C2c2cccnc2)cc1 (configuration not stated) was read as NALP1 inh 16.9, PolyA inh 4.0, Calb FLC 15.0, Lmaj promast 0.8, T cruzi inh -8.9 and NALP3 yeast inh -1.5.
O=C(NNc1c2ccccc2nc2ccccc12)c1ccc(O)cc1O was read as NALP1 inh 3.6, PolyA inh 4.3, Calb FLC -6.7, Lmaj promast 99.3*, T cruzi inh -0.5 and NALP3 yeast inh 29.3.
Screening COc1cccc2c3c(c(C)nc12)CCN3c1ccccc1 returned NALP1 inh 8.1, PolyA inh 8.5, Calb FLC -40.0, Lmaj promast 77.8*, T cruzi inh 32.1 and NALP3 yeast inh 8.0.
Screening CCOC(=O)c1cc(-c2ccc(C)cc2)n(CCC(=O)N2CCN(c3ccccn3)CC2)c1C returned NALP1 inh 24.8, PolyA inh -1.5, Calb FLC -4.8, Lmaj promast 89.5*, T cruzi inh 21.5 and NALP3 yeast inh 27.4.
Screening CC1CN(CC(O)COC(c2ccccc2)c2ccccc2)CC(C)O1 (configuration not stated) returned NALP1 inh 24.8, PolyA inh -7.1, Calb FLC 2.3, Lmaj promast 85.5*, T cruzi inh 7.5 and NALP3 yeast inh 7.4.
For Cc1ccc2nc(-c3ccco3)c(Nc3ccccc3)n2c1 the results were NALP1 inh 24.8, PolyA inh -9.9, Calb FLC 8.9, Lmaj promast 3.8, T cruzi inh -5.2 and NALP3 yeast inh -8.2.
Screening COc1ccc(/C=C(/NC(=O)c2ccccc2)C(=O)N2CCCC2)cc1 returned NALP1 inh -7.0, PolyA inh 13.4, Calb FLC 0.9, T cruzi inh 3.6 and NALP3 yeast inh 11.5.
For Cc1cc(O)c(C(C)C)cc1N=Nc1ccccc1C(=O)O the results were NALP1 inh 37.6*, PolyA inh 9.1, Calb FLC 49.5, T cruzi inh 9.6 and NALP3 yeast inh 14.9.
For Cc1cc(Cl)c2oc(C(=O)N3CCN(c4ccncc4)CC3)c(C)c2c1 the results were NALP1 inh 18.7, PolyA inh 18.5, Calb FLC -10.9, T cruzi inh 60.5* and NALP3 yeast inh 25.1.
Cc1ccc(-n2nc3c(=O)n(CCCC(=O)NCc4ccc(C)o4)nc(C)c3c2C)cc1 was read as NALP1 inh -6.8, PolyA inh inconclusive, Calb FLC 4.9, T cruzi inh 1.9 and NALP3 yeast inh 0.7.
Screening COCC(C)n1c(C)cc(C(=O)COC(=O)C2=NN(c3ccccc3)C(=O)CC2)c1C (configuration not stated) returned NALP1 inh 0.8, PolyA inh 0.8, Calb FLC 1.4, Lmaj promast -4.8, T cruzi inh -4.9 and NALP3 yeast inh 4.9.
`CCC(C)c1ccc(NC(=O)COC(=O)C2=COCCO2)cc1` (configuration not stated) gave NALP1 inh 2.4, PolyA inh -14.6, Calb FLC 1.0, Lmaj promast 0.7, T cruzi inh -13.4 and NALP3 yeast inh 10.9.
Fc1ccc(NC(=S)Nc2nccs2)cc1 was read as NALP1 inh 0.1, PolyA inh -2.4, Calb FLC 21.4, Lmaj promast 38.5, T cruzi inh 65.6* and NALP3 yeast inh 43.0.
`CCC(Cc1ccccc1)NC(=O)C1CCN(c2nn3c(=O)cc(C)nc3s2)CC1` (configuration not stated) gave NALP1 inh 17.7, PolyA inh 8.9, Calb FLC -4.9, T cruzi inh 6.8 and NALP3 yeast inh 11.5.
`COc1ccc(S(=O)(=O)Nc2ncccc2C)c2ccccc12` gave NALP1 inh 25.2, PolyA inh 9.4, Calb FLC 12.8, T cruzi inh -0.2 and NALP3 yeast inh 8.9.
For CC(C)(CN1CCCCC1)NS(=O)(=O)c1ccc(Cl)cc1 the results were NALP1 inh 12.0, PolyA inh -16.8, Calb FLC -3.3, Lmaj promast 90.1*, T cruzi inh -6.2 and NALP3 yeast inh 1.7.
`COc1cc(C(=O)NC(=S)N(CCc2ccccc2)CCc2ccccc2)cc(OC)c1OC` gave NALP1 inh 12.6, PolyA inh -1.3, Calb FLC 92.8*, Lmaj promast 99.3*, T cruzi inh 50.5 and NALP3 yeast inh 9.5.
Screening COc1ccc(CNCCC(c2ccccc2)c2ccc3c(c2)OCO3)cc1 (configuration not stated) returned NALP1 inh 27.3*, PolyA inh -16.9, Calb FLC 22.3, Lmaj promast 100.5*, T cruzi inh 58.6* and NALP3 yeast inh 41.6.
`CCCC(C)C(=O)Nc1ncc(S(=O)(=O)c2ccc([N+](=O)[O-])cc2)s1` (configuration not stated) gave NALP1 inh 0.5, PolyA inh 7.7, Calb FLC 4.5, T cruzi inh 63.2* and NALP3 yeast inh 11.4.
`OC(CN1CCN(c2ccccc2F)CC1)c1ccc(F)cc1` (configuration not stated) gave NALP1 inh 3.4, PolyA inh -2.6, Calb FLC -3.2, T cruzi inh 17.6 and NALP3 yeast inh 15.8.
`COc1ccc(NC(=O)CSc2nc3ccccc3c(=O)n2CCCN2CCCCC2)c(OC)c1` gave NALP1 inh -15.8, PolyA inh 1.3, Calb FLC -36.6, Lmaj promast 100.4*, T cruzi inh 22.1 and NALP3 yeast inh 19.5.
